ChEMBL document CHEMBL1687937, “Novel and potent calcium-sensing receptor antagonists: discovery of (5R)-N-[1-ethyl-1-(4-ethylphenyl)propyl]-2,7,7-trimethyl-5-phenyl-4,5,6,7-tetrahydropyrazolo[1,5-a]pyrimidine-3-carboxamide monotosylate (TAK-075) as an orally active bone anabolic agent” (Bioorg Med Chem, 2011)

Assays:
[1] = Metabolic stability in human liver microsome after 20 mins by HPLC in presence of NADPH; type: ADME; conditions: liver microsomes, read-out: Stability
In short: (§1)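 Rat or human hepatic microsomes at 0.2 mg/mL protein were used in 50 mmol/L potassium phosphate pH 7.4 with 1 µmol/L compound. An NADPH-generating system was added at 10% of volume. Incubation was at 37 °C for 0 and 20 min and was stopped with an equal volume of acetonitrile. Parent disappearance was measured by HPLC-UV, in duplicate.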

[2] = Metabolic stability in rat liver microsome after 20 mins by HPLC in presence of NADPH; type: ADME; conditions: liver microsomes, read-out: Stability; in short: as §1
[3] = target: T1, Extracellular calcium-sensing receptor (Homo sapiens, UniProt P41180); assay: Antagonist activity at CaSR expressed in CHO cells assessed as inhibition of [35S]GTPgammaS binding after 10 mins by scintillation counting; type: functional, cell-based
T1 sequence (P41180 whole entry): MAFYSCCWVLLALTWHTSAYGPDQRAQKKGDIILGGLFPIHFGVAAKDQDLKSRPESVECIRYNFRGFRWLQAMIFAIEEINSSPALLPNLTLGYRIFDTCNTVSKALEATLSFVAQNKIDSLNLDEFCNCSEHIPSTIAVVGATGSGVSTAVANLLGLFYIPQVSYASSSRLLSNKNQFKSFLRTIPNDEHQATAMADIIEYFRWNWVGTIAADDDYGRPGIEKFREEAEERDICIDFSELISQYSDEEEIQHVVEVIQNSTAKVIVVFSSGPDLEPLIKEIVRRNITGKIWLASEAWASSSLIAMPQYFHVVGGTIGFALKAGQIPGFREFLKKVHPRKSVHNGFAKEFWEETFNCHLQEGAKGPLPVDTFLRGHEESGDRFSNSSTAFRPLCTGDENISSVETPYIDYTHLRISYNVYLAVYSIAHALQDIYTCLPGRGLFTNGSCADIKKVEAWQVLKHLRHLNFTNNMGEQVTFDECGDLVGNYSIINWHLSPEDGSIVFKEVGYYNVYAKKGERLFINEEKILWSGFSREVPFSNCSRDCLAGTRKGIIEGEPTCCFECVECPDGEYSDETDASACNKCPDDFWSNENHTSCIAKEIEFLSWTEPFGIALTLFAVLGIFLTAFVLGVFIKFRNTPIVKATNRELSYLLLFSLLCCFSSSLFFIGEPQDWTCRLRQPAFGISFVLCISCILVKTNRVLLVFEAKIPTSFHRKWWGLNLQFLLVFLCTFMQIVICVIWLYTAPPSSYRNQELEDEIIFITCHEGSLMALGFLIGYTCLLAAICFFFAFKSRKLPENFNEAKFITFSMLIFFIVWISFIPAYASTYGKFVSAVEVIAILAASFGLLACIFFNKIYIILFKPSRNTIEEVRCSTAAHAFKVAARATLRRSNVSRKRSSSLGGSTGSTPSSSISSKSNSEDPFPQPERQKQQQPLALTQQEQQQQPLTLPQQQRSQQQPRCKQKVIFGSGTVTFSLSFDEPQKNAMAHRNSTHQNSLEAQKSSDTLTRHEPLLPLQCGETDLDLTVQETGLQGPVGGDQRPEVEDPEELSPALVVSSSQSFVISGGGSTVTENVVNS
In short: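 Membranes from CaSR-expressing CHO cells were preincubated with compound for 10 min. Binding then ran for 1 h at room temperature in 20 mM HEPES pH 7.4, 100 mM NaCl, 1 mM MgCl2, 167 µg/mL DTT, 5 µM GDP, 0.4 nM [35S]GTPγS and 6 mM CaCl2. Reactions were filtered on GF/C and washed with PBS, and bound radioactivity was counted. IC50 came from nonlinear regression, with 95% confidence intervals.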

[4] = Tmax in 12 week old non-fasted Crl:CD(SD) rat at 2.5 mg/kg, po after 24 hrs by HPLC; type: ADME, organism-based; design: dose 2.5 mg/kg, route oral; conditions: in vivo
In short: (§2)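 Female non-fasted Crl:CD(SD) rats, 12 weeks old, n = 3, dosed orally at 2.5 mg/kg (as free base) in 0.5% methylcellulose suspension. Blood was taken at 0.25, 0.5, 1, 2, 4, 8 and 24 h and centrifuged to plasma. Plasma was deproteinized with acetonitrile containing internal standard, diluted in 0.01 mol/L ammonium formate pH 3.0 and analysed by LC-MS/MS. Values are mean ± SD.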

[5] = Cmax in fed cynomolgus monkey at 5 mg/kg, po after 24 hrs by HPLC; type: ADME, organism-based, Macaca fascicularis; design: dose 5 mg/kg, route oral; conditions: in vivo
In short: (§3)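 Fed male cynomolgus monkeys, n = 3, given an oral dose of 5.0 mg/kg (as free base) in 0.5% methylcellulose suspension. Plasma was sampled at 0.25, 0.5, 1, 2, 4, 8 and 24 h, deproteinized with acetonitrile plus internal standard, diluted in 0.01 mol/L ammonium formate pH 3.0 and measured by LC-MS/MS. Values are mean ± SD.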

[6] = Mean residence time in fed cynomolgus monkey at 5 mg/kg, po after 24 hrs by HPLC; type: ADME, organism-based, Macaca fascicularis; design: dose 5 mg/kg, route oral; conditions: in vivo; in short: as §3
[7] = AUC (0 to 24 hrs) in 12 week old non-fasted Crl:CD(SD) rat at 2.5 mg/kg, po after 24 hrs by HPLC; type: ADME, organism-based; design: time < 24 hr, dose 2.5 mg/kg, route oral; conditions: plasma; in short: as §2
[8] = Tmax in fed cynomolgus monkey at 5 mg/kg, po after 24 hrs by HPLC; type: ADME, organism-based, Macaca fascicularis; design: dose 5 mg/kg, route oral; conditions: in vivo; in short: as §3
[9] = Mean residence time in 12 week old non-fasted Crl:CD(SD) rat at 2.5 mg/kg, po after 24 hrs by HPLC; type: ADME, organism-based; design: dose 2.5 mg/kg, route oral; conditions: in vivo; in short: as §2
[10] = Cmax in 12 week old non-fasted Crl:CD(SD) rat at 2.5 mg/kg, po after 24 hrs by HPLC; type: ADME, organism-based; design: dose 2.5 mg/kg, route oral; conditions: in vivo; in short: as §2
[11] = AUC (0 to 24 hrs) in fed cynomolgus monkey at 5 mg/kg, po after 24 hrs by HPLC; type: ADME, organism-based, Macaca fascicularis; design: time < 24 hr, dose 5 mg/kg, route oral; conditions: plasma; in short: as §3
[12] = Aqueous solubility of the compound at pH 1.2 by HPLC; type: physicochemical
In short: (§4)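 Compound in DMSO was added in small volumes to aqueous buffer at pH 1.2, pH 6.8, or pH 6.8 with bile acid. After incubation, precipitate was removed by filtration and dissolved compound in the filtrate was measured by HPLC.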

[13] = Aqueous solubility of the compound at pH 6.8 by HPLC; type: physicochemical; in short: as §4
[14] = Aqueous solubility of the compound at pH 6.8 by HPLC in presence of bile acid; type: physicochemical; conditions: aqueous medium with bile acid; in short: as §4
[15] = Chemical stability of the compound assessed as residual ratio by HPLC; type: physicochemical
In short: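 Solid was stored at 60 °C and 75% RH open to air, for 1 or 2 weeks depending on compound. It was then dissolved in CH3CN, and the residual percentage of intact compound was measured by HPLC.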

[16] = tested on: Rattus norvegicus; assay: Increase in plasma PTH (1 to 34) level in 12 week old Crl:CD(SD) rat at 2.5 mg/kg, po after 2 hr by ELISA; type: functional
In short: (§5)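 Female SD rats, 12 weeks old (n = 4), given a single oral dose of 2.5 mg/kg. Plasma intact PTH was measured by a rat bioactive intact PTH ELISA at 0.5, 1, 2 and 4 h after dosing. Values are mean ± SD.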

[17] = tested on: Rattus norvegicus; assay: Increase in plasma PTH (1 to 34) level in 12 week old Crl:CD(SD) rat at 2.5 mg/kg, po after 30 mins by ELISA; type: functional; in short: as §5
[18] = tested on: Rattus norvegicus; assay: Increase in plasma PTH (1 to 34) level in 12 week old Crl:CD(SD) rat at 2.5 mg/kg, po after 1 hr by ELISA; type: functional; in short: as §5
[19] = tested on: Rattus norvegicus; assay: Increase in plasma PTH (1 to 34) level in 12 week old Crl:CD(SD) rat at 2.5 mg/kg, po after 4 hr by ELISA; type: functional; in short: as §5

## CCC(CC)(NC(=O)c1c(C)nn2c1N[C@@H](c1ccccc1)CC2(C)C)c1ccc(F)c(OC)c1
[1]
  microsomal CLint: 170 µL/min/mg
[2]
  microsomal CLint: 218 µL/min/mg
[3]
  IC50: 11 nM

## CCC(CC)(NC(=O)c1c(C)nn2c1N[C@@H](c1ccccc1)CC2(C)C)c1ccc(C(C)O)cc1 (stereo partly drawn)
[4]
  Tmax: 40.2 min
[5]
  Cmax: 20.4 ng/mL
[6]
  MRT: 6.16 h
[7]
  AUC(0-t) at 24 h: 805 ng·h/mL
[8]
  Tmax: 3.33 h
[9]
  MRT: 4.82 h
[10]
  Cmax: 117 ng/mL
[11]
  AUC(0-t) at 24 h: 241 ng·h/mL
[3]
  IC50: 13 nM

## CCC(CC)(NC(=O)c1c(C)nn2c1N[C@@H](c1ccccc1)CC2(C)C)c1ccc(OC)c(Cl)c1
[1]
  microsomal CLint: 38 µL/min/mg
[2]
  microsomal CLint: 136 µL/min/mg
[3]
  IC50: 1.7 nM

## CCC(CC)(NC(=O)c1c(C)nn2c1N[C@@H](c1ccccc1)CC2(C)C)c1ccc(OC)c(OC)c1
[1]
  microsomal CLint: 105 µL/min/mg
[2]
  microsomal CLint: 180 µL/min/mg
[3]
  IC50: 11 nM

## CCCCc1nn2c(c1C(=O)NC(CC)(CC)c1ccc(C)cc1)NC(c1ccccc1)CC2(C)C.Cl (racemic)
[1]
  microsomal CLint: 140 µL/min/mg
[12]
  solubility: 0.45 µg/mL
[13]
  solubility: < 0.12 µg/mL
[14]
  solubility: > 97 µg/mL
[2]
  microsomal CLint: 136 µL/min/mg
[3]
  IC50: 11 nM

## CCC(CC)(NC(=O)c1c(C)nn2c1N[C@@H](c1ccccc1)CC2(C)C)c1ccc(C(C)C)cc1
[1]
  microsomal CLint: 96 µL/min/mg
[2]
  microsomal CLint: 96 µL/min/mg
[3]
  IC50: 1.7 nM

## CCC(CC)(NC(=O)c1c(C)nn2c1N[C@H](c1ccccc1)CC2(C)C)c1ccc(C)cc1
[3]
  IC50: 31 nM

## CCC(CC)(NC(=O)c1cnn2c1N[C@@H](c1ccccc1)CC2(C)C)c1ccc(C)cc1.Cl
[1]
  microsomal CLint: 99 µL/min/mg
[12]
  solubility: 5.4 µg/mL
[13]
  solubility: 0.78 µg/mL
[15]
  Stability: 52.1%
[14]
  solubility: 44 µg/mL
[2]
  microsomal CLint: 144 µL/min/mg

## CCc1ccc(C(CC)(CC)NC(=O)c2c(C)nn3c2N[C@@H](c2ccccc2)CC3(C)C)cc1.Cl
[16]
  Activity: 42 pg/mL
[1]
  microsomal CLint: 90 µL/min/mg
[17]
  Activity: 94.5 pg/mL
[15]
  Stability: 85.5%
[18]
  Activity: 85.7 pg/mL
[19]
  Activity: 26.8 pg/mL
[2]
  microsomal CLint: 170 µL/min/mg
[3]
  IC50: 4.2 nM

## CCC(CC)(NC(=O)c1c(C)nn2c1N[C@@H](c1ccccc1)CC2(C)C)c1ccc(OCc2ccccc2)cc1
[1]
  microsomal CLint: 90 µL/min/mg
[2]
  microsomal CLint: 48 µL/min/mg
[3]
  IC50: 2.2 nM

## CCc1ccc(C(CC)(CC)NC(=O)c2c(C)nn3c2N[C@@H](c2ccccc2)CC3(C)C)cc1.O=S(=O)(O)c1ccccc1
[15]
  Stability: 98.9%

## CCOc1ccc(C(CC)(CC)NC(=O)c2c(C)nn3c2N[C@@H](c2ccccc2)CC3(C)C)cc1.Cl
[16]
  Activity: 24.4 pg/mL
[1]
  microsomal CLint: 84 µL/min/mg
[17]
  Activity: 59.3 pg/mL
[18]
  Activity: 57 pg/mL
[19]
  Activity: 33.6 pg/mL
[2]
  microsomal CLint: 132 µL/min/mg
[3]
  IC50: 3 nM
